Reference: ChEMBL document CHEMBL1926577, “Novel 1,3,4-heterodiazole analogues: synthesis and in-vitro antitumor activity” (2012)

What was measured:
Type in all cases: functional
SNB-75 = assay: Growth inhibition of human SNB75 cells at 10 uM after 48 hrs by coulter counter method; conditions: SNB-75, 48 h, read-out: GI
Procedure, shortened: (§1)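 NCI 60-cell-line panel, single dose. Compound dissolved first in DMSO, then diluted in phosphate-buffered saline so that every final dilution held under 1% DMSO. Duplicate wells received cells at 6 × 10⁴ cells/ml. Controls held PBS/DMSO at the same dilution. Plates were incubated 48 h at 37 °C under 5% CO₂. Cells were then diluted 10-fold in saline and counted on a Coulter counter, with counts corrected for the dilution. Results are given as percent growth inhibition.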

A498 = assay: Growth inhibition of human A498 cells at 10 uM after 48 hrs by coulter counter method; conditions: A498, 48 h, read-out: GI; procedure, shortened: as §1
M14 = assay: Growth inhibition of human M14 cells at 10 uM after 48 hrs by coulter counter method; conditions: M14, 48 h, read-out: GI; procedure, shortened: as §1
SK-MEL-5 = assay: Growth inhibition of human SK-MEL-5 cells at 10 uM after 48 hrs by coulter counter method; conditions: SK-MEL-5, 48 h, read-out: GI; procedure, shortened: as §1
CAKI-1 = assay: Growth inhibition of human Caki1 cells at 10 uM after 48 hrs by coulter counter method; conditions: CAKI-1, 48 h, read-out: GI; procedure, shortened: as §1
TK-10 = assay: Growth inhibition of human TK10 cells at 10 uM after 48 hrs by coulter counter method; conditions: TK-10, 48 h, read-out: GI; procedure, shortened: as §1
UACC-257 = assay: Growth inhibition of human UACC257 cells at 10 uM after 48 hrs by coulter counter method; conditions: UACC-257, 48 h, read-out: GI; procedure, shortened: as §1
NCI-H226 = assay: Growth inhibition of human NCI-H226 cells at 10 uM after 48 hrs by coulter counter method; conditions: NCI-H226, 48 h, read-out: GI; procedure, shortened: as §1
786-0 = assay: Growth inhibition of human 786-0 cells at 10 uM after 48 hrs by coulter counter method; conditions: 786-0, 48 h, read-out: GI; procedure, shortened: as §1
PC-3 = assay: Growth inhibition of human PC3 cells at 10 uM after 48 hrs by coulter counter method; conditions: PC-3, 48 h, read-out: GI; procedure, shortened: as §1
MOLT-4 = assay: Growth inhibition of human MOLT4 cells at 10 uM after 48 hrs by coulter counter method; conditions: MOLT-4, 48 h, read-out: GI; procedure, shortened: as §1
U-251 = assay: Growth inhibition of human U251 cells at 10 uM after 48 hrs by coulter counter method; conditions: U-251, 48 h, read-out: GI; procedure, shortened: as §1
SF-268 = assay: Growth inhibition of human SF268 cells at 10 uM after 48 hrs by coulter counter method; conditions: SF-268, 48 h, read-out: GI; procedure, shortened: as §1
NCI-H322M = assay: Growth inhibition of human NCI-H322M cells at 10 uM after 48 hrs by coulter counter method; conditions: read-out: GI; procedure, shortened: as §1
ACHN = assay: Growth inhibition of human ACHN cells at 10 uM after 48 hrs by coulter counter method; conditions: read-out: GI; procedure, shortened: as §1
IGROV-1 = assay: Growth inhibition of human IGROV1 cells at 10 uM after 48 hrs by coulter counter method; conditions: IGROV-1, 48 h, read-out: GI; procedure, shortened: as §1
HCT-15 = assay: Growth inhibition of human HCT15 cells at 10 uM after 48 hrs by coulter counter method; conditions: HCT-15, 48 h, read-out: GI; procedure, shortened: as §1
HT-29 = assay: Growth inhibition of human HT-29 cells at 10 uM after 48 hrs by coulter counter method; conditions: HT-29, 48 h, read-out: GI; procedure, shortened: as §1
HL-60(TB) = assay: Growth inhibition of human HL-60(TB) cells at 10 uM after 48 hrs by coulter counter method; conditions: HL-60, 48 h, read-out: GI
Procedure, shortened: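 Single-dose screen on the NCI 60-line panel (leukemia subpanel). Compound is dissolved in DMSO and diluted in PBS, with final DMSO below 1%. Duplicate wells hold 6 × 10⁴ cells/ml at 37 °C, 5% CO₂, for 48 h. Cells are counted by Coulter counter after 10-fold saline dilution. Read-out is percent growth versus PBS/DMSO controls, expressed as % growth inhibition.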

UO-31 = assay: Growth inhibition of human UO31 cells at 10 uM after 48 hrs by coulter counter method; conditions: UO-31, 48 h, read-out: GI; procedure, shortened: as §1
RPMI-8226 = assay: Growth inhibition of human RPMI8226 cells at 10 uM after 48 hrs by coulter counter method; conditions: RPMI-8226, 48 h, read-out: GI; procedure, shortened: as §1
MCF7 = assay: Growth inhibition of human MCF7 cells at 10 uM after 48 hrs by coulter counter method; conditions: MCF7, 48 h, read-out: GI; procedure, shortened: as §1
KM12 = assay: Growth inhibition of human KM12 cells at 10 uM after 48 hrs by coulter counter method; conditions: KM12, 48 h, read-out: GI; procedure, shortened: as §1
UACC-62 = assay: Growth inhibition of human UACC62 cells at 10 uM after 48 hrs by coulter counter method; conditions: UACC-62, 48 h, read-out: GI; procedure, shortened: as §1
SN12C = assay: Growth inhibition of human SN12C cells at 10 uM after 48 hrs by coulter counter method; conditions: read-out: GI; procedure, shortened: as §1
MDA-MB-435 = assay: Growth inhibition of human MDA-MB-435 cells at 10 uM after 48 hrs by coulter counter method; conditions: MDA-MB-435, 48 h, read-out: GI; procedure, shortened: as §1
Malme-3M = assay: Growth inhibition of human MALME-3M cells at 10 uM after 48 hrs by coulter counter method; conditions: read-out: GI; procedure, shortened: as §1
K562 = assay: Growth inhibition of human K562 cells at 10 uM after 48 hrs by coulter counter method; conditions: K562, 48 h, read-out: GI; procedure, shortened: as §1
HCT-116 = assay: Growth inhibition of human HCT116 cells at 10 uM after 48 hrs by coulter counter method; conditions: HCT-116, 48 h, read-out: GI; procedure, shortened: as §1
SK-MEL-28 = assay: Growth inhibition of human SK-MEL-28 cells at 10 uM after 48 hrs by coulter counter method; conditions: SK-MEL-28, 48 h, read-out: GI; procedure, shortened: as §1
T47D = assay: Growth inhibition of human T47D cells at 10 uM after 48 hrs by coulter counter method; conditions: read-out: GI; procedure, shortened: as §1
MDA-MB-468 = assay: Growth inhibition of human MDA-MB-468 cells at 10 uM after 48 hrs by coulter counter method; conditions: MDA-MB-468, 48 h, read-out: GI; procedure, shortened: as §1
LOX IMVI = assay: Growth inhibition of human LOXIMVI cells at 10 uM after 48 hrs by coulter counter method; conditions: read-out: GI; procedure, shortened: as §1
EKVX = assay: Growth inhibition of human EKVX cells at 10 uM after 48 hrs by coulter counter method; conditions: read-out: GI; procedure, shortened: as §1
NCI/ADR-RES = assay: Growth inhibition of human NCI/ADR-RES cells at 10 uM after 48 hrs by coulter counter method; conditions: read-out: GI; procedure, shortened: as §1
SF-295 = assay: Growth inhibition of human SF295 cells at 10 uM after 48 hrs by coulter counter method; conditions: SF-295, 48 h, read-out: GI; procedure, shortened: as §1
SK-MEL-2 = assay: Growth inhibition of human SK-MEL-2 cells at 10 uM after 48 hrs by coulter counter method; conditions: SK-MEL-2, 48 h, read-out: GI; procedure, shortened: as §1
SR = assay: Growth inhibition of human SR cells at 10 uM after 48 hrs by coulter counter method; conditions: read-out: GI; procedure, shortened: as §1
OVCAR-8 = assay: Growth inhibition of human OVCAR8 cells at 10 uM after 48 hrs by coulter counter method; conditions: OVCAR-8, 48 h, read-out: GI; procedure, shortened: as §1
SNB-19 = assay: Growth inhibition of human SNB19 cells at 10 uM after 48 hrs by coulter counter method; conditions: SNB-19, 48 h, read-out: GI; procedure, shortened: as §1
NCI-H522 = assay: Growth inhibition of human NCI-H522 cells at 10 uM after 48 hrs by coulter counter method; conditions: NCI-H522, 48 h, read-out: GI; procedure, shortened: as §1
NCI-H23 = assay: Growth inhibition of human NCI-H23 cells at 10 uM after 48 hrs by coulter counter method; conditions: NCI-H23, 48 h, read-out: GI; procedure, shortened: as §1
CCRF-CEM = assay: Growth inhibition of human CCRF-CEM cells at 10 uM after 48 hrs by coulter counter method; conditions: read-out: GI; procedure, shortened: as §1
BT-549 = assay: Growth inhibition of human BT549 cells at 10 uM after 48 hrs by coulter counter method; conditions: BT-549, 48 h, read-out: GI; procedure, shortened: as §1
A549 = assay: Growth inhibition of human A549 cells at 10 uM after 48 hrs by coulter counter method; conditions: A549, 48 h, read-out: GI; procedure, shortened: as §1

O=C1CN2N=C(c3ccc(Cl)cc3)OC2=N1
inhibition of growth at 10 µM (SNB-75): < 10%
inhibition of growth at 10 µM (A498): < 10%
inhibition of growth at 10 µM (M14): < 10%
inhibition of growth at 10 µM (SK-MEL-5): < 10%
inhibition of growth at 10 µM (CAKI-1): < 10%
inhibition of growth at 10 µM (TK-10): < 10%
inhibition of growth at 10 µM (UACC-257): < 10%
inhibition of growth at 10 µM (NCI-H226): < 10%
inhibition of growth at 10 µM (786-0): < 10%
inhibition of growth at 10 µM (PC-3): < 10%
inhibition of growth at 10 µM (MOLT-4): < 10%
inhibition of growth at 10 µM (U-251): < 10%
inhibition of growth at 10 µM (SF-268): < 10%
inhibition of growth at 10 µM (NCI-H322M): < 10%
inhibition of growth at 10 µM (ACHN): < 10%
inhibition of growth at 10 µM (IGROV-1): < 10%
inhibition of growth at 10 µM (HCT-15): < 10%
inhibition of growth at 10 µM (HT-29): < 10%
inhibition of growth at 10 µM (HL-60(TB)): < 10%
inhibition of growth at 10 µM (UO-31): 26.8%
inhibition of growth at 10 µM (RPMI-8226): < 10%
inhibition of growth at 10 µM (MCF7): < 10%
inhibition of growth at 10 µM (KM12): < 10%
inhibition of growth at 10 µM (UACC-62): < 10%
inhibition of growth at 10 µM (SN12C): < 10%
inhibition of growth at 10 µM (MDA-MB-435): < 10%
inhibition of growth at 10 µM (Malme-3M): < 10%
inhibition of growth at 10 µM (K562): 17.2%
inhibition of growth at 10 µM (HCT-116): < 10%
inhibition of growth at 10 µM (SK-MEL-28): < 10%
inhibition of growth at 10 µM (T47D): < 10%
inhibition of growth at 10 µM (MDA-MB-468): < 10%
inhibition of growth at 10 µM (LOX IMVI): < 10%
inhibition of growth at 10 µM (EKVX): < 10%
inhibition of growth at 10 µM (NCI/ADR-RES): < 10%
inhibition of growth at 10 µM (SF-295): < 10%
inhibition of growth at 10 µM (SK-MEL-2): < 10%
inhibition of growth at 10 µM (SR): < 10%
inhibition of growth at 10 µM (OVCAR-8): < 10%
inhibition of growth at 10 µM (SNB-19): < 10%
inhibition of growth at 10 µM (NCI-H522): 18.9%
inhibition of growth at 10 µM (NCI-H23): < 10%
inhibition of growth at 10 µM (CCRF-CEM): < 10%
inhibition of growth at 10 µM (BT-549): < 10%
inhibition of growth at 10 µM (A549): < 10%
